This note sets out measurements from ChEMBL document CHEMBL3822425, “Isatin Derived Spirocyclic Analogues with α-Methylene-γ-butyrolactone as Anticancer Agents: A Structure-Activity Relationship Study” (J Med Chem, 2016).

The test system of series [1] is A549. The series can be described thus: Inhibition of TNFalpha-induced IKKbeta-mediated NF-kappaB activity in human A549 cells at 10 uM after 2 hrs followed by TNFalpha addition for 7 hrs by ONE-Glo Luciferase reporter based luminescence assay. The class given is cell-based. In short, it runs like this: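 A549 luciferase cells grown 5 passages without TNFα then 2 passages with or without 5 ng/mL TNFα; 50,000 per well overnight; 10 µM compound 2 h; then 20 ng/mL TNFα 7 h; PrestoBlue 10 min (560ex/590em) viability; ONE-Glo 10 min, luminescence 1000 ms.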

For series [2], the target named is T1, Inhibitor of nuclear factor kappa-B kinase subunit beta (Homo sapiens) (UniProt O14920).
T1 sequence (whole entry): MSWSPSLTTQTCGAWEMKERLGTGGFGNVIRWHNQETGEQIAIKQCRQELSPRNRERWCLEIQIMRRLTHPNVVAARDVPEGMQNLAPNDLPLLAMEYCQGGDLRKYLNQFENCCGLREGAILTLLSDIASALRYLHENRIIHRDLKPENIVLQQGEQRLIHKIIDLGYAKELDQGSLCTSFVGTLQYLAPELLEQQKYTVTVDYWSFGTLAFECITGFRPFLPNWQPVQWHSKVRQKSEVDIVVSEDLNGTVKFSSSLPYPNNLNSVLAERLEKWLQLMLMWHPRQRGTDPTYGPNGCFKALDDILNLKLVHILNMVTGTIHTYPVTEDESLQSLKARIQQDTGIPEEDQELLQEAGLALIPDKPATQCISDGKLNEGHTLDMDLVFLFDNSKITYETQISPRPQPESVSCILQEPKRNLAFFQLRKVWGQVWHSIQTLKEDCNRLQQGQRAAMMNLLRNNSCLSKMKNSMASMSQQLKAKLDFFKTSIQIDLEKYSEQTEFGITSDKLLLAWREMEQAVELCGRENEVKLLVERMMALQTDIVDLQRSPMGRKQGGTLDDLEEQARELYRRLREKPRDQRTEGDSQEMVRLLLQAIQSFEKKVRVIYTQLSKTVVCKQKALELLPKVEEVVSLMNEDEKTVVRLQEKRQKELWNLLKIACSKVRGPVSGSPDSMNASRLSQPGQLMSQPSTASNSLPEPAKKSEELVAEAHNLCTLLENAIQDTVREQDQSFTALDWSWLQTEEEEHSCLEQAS
The series can be described thus: Inhibition of IKKbeta in human MDA-MB-231 cells assessed as reduction in IkappaBalpha phosphorylation by Western blot analysis. The format is cell-based. A digest of the protocol: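 MDA-MB-231 cytoplasmic fractions: swelling 30 min on ice in HEPES/KCl/EDTA/DTT buffer with inhibitors, 1.25% NP-40, centrifuged; lysates on 4-20% gels, PVDF, anti-phospho-IκBα and anti-IκBα, tubulin or GAPDH loading control, ECL detection.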

In series [3] the test system is A549. The series can be described thus: Inhibition of TNFalpha-induced IKKbeta-mediated NF-kappaB activity in human A549 cells at 10 uM after 2 hrs followed by TNFalpha addition for 7 hrs by ONE-Glo Luciferase reporter based luminescence assay. On the technique in general: Reporter assays use an easily measured gene product as a stand-in for the process of interest.

The subject of another series is A2780. The series can be described thus: Cytotoxicity against human A2780 cells assessed as cell growth inhibition after 3 days by presto blue dye based plate reader method. The format is functional. The conditions noted are these: A2780, 72 h. In short, it runs like this:
(§1)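 Cells in DMEM high glucose/10% FBS (A2780 in RPMI/10% FBS), 4,000 per well, overnight, then 40 to 0.039 µM or vehicle, 24, 48, 72 h at 37°C, 5% CO2; PrestoBlue 15 min, fluorescence 560ex/590em; growth as 100×[(T−Tz)/(C−Tz)] per NCI algorithm.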

Series [4] addresses T2, serum albumin (Homo sapiens, UniProt P02768). Put plainly: Binding affinity to human serum albumin assessed as half life by MS analysis. The class given is ADME.
Series [5] deals with HeLa. The series can be described thus: Cytotoxicity against human HeLa cells expressing GFP assessed as cell growth inhibition after 3 days by presto blue dye based plate reader method. The format is functional. To be noted: 72 h. In short, it runs like this: as §1
Series [6] is described as follows: Cytotoxicity against human MIAPaCa2 cells assessed as cell growth inhibition after 3 days by presto blue dye based plate reader method. The class given is functional. To be noted: MIA PaCa-2, 72 h. In short, it runs like this: as §1
The subject of a further series is SW480. The series can be described thus: Cytotoxicity against human SW480 cells assessed as cell growth inhibition after 3 days by presto blue dye based plate reader method. The class given is functional. The conditions noted are these: SW480, 72 h.
Series [7] addresses T2, serum albumin. Put plainly: Binding affinity to human serum albumin assessed as half life by HPLC analysis. The class given is ADME.
The subject of series [8] is MDA-MB-231. The series can be described thus: Cytotoxicity against human MDA-MB-231 cells assessed as cell growth inhibition after 3 days by presto blue dye based plate reader method. The format is functional. A digest of the protocol: as §1
Series [9] concerns the target T1, Inhibitor of nuclear factor kappa-B kinase subunit beta (Homo sapiens). The series can be described thus: Covalent inhibition of IKKbeta (unknown origin) at 10 uM after 1 hr by rhodamine azide dye based SDS-PAGE method. In short, it runs like this: (§2)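 Purified IKKβ or p65 (250 ng in 200 µL) incubated 1 h with 10 µM alkyne probe; click reaction 1 h with 0.1 mM 5-TAMRA azide, 1 mM TCEP, 1 mM CuSO4, 0.1 mM TBTA; methanol precipitation, pellet in SDS buffer, 4-20% SDS-PAGE, fluorescence gel scanning.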

A further series is filed under the species Homo sapiens. Put plainly: Covalent inhibition of C-terminus truncated NF-kappaB p65 L15V/P180S/F309S/A439V/V462M mutant (unknown origin) at 10 uM after 1 hr by rhodamine azide dye based SDS-PAGE method. A digest of the protocol: as §2
The test system of series [10] is MDA-MB-231. The series can be described thus: Cytotoxicity against human MDA-MB-231 cells assessed as cell growth inhibition at 0.039 to 40 uM by presto blue dye based plate reader method. The class given is functional.
In series [11] the test system is HeLa. The series can be described thus: Anticlonogenic activity against human HeLa cells assessed as inhibition of colony formation after 2 to 7 days by crystal violet staining. The format is functional, cell-based. In short, it runs like this:
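HeLa cells seeded at 500-1000 per well, grown 24 h, drug-treated 48 h at 37°C (DMSO control), then fresh medium for 7 days; methanol fixed 15 min, 0.1% crystal violet 30 min at room temperature, colonies over 50 cells counted.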

For series [12], the system named is HeLa. The series can be described thus: Induction of apoptosis in human HeLa cells assessed as PARP cleavage after 24 to 48 hrs by Western blot analysis. The format is functional, cell-based. A digest of the protocol: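 Cells collected with media and trypsinized pellet combined, lysed in RIPA buffer (pH 8.0), 4-20% SDS-PAGE, Western blot with anti-PARP to detect cleavage; HeLa timepoint 48 h.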
For orientation: A western blot detects proteins with antibodies after separation by electrophoresis.

Series [13] deals with T1, Inhibitor of nuclear factor kappa-B kinase subunit beta (Homo sapiens). Put plainly: Inhibition of IKKbeta in human MIAPaCa2 cells assessed as reduction in IkappaBalpha phosphorylation at 10 to 20 uM by Western blot analysis. The format is cell-based. The conditions noted are these: MIA PaCa-2.

Activity calls are given as the source filed them. Bounds are passed on as bounds.

T2 sequence (P02768 whole entry): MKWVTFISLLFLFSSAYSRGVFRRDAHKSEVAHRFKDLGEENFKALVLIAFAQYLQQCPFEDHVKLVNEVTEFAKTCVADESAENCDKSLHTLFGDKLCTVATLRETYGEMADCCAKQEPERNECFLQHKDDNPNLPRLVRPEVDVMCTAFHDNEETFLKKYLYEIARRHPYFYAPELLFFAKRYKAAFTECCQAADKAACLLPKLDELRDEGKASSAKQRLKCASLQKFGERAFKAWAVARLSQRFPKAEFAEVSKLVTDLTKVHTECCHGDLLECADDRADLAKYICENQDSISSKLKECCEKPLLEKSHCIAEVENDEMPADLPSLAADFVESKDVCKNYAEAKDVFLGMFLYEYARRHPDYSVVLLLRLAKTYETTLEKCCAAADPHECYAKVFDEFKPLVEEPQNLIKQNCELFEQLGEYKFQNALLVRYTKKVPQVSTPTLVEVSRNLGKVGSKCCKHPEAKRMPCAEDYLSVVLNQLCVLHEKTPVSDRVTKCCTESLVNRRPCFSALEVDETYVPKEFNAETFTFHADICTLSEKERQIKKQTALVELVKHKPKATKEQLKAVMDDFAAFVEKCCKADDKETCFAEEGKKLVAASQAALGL

In general, inhibition refers to the percentage by which the read-out fell short of the control. With `C=C1CC(c2c(OC)ccc3ccccc23)OC1=O` (stereo not drawn), in the series on A549 [1], the inhibition result is “Active”.

In the case of `C=C(CC1(O)C(=O)Nc2ccccc21)C(=O)OC` (stereo not drawn), the inhibition entry (in series [2]; in the series on A549 [3]) was “Active” each time.

In turn, `C=C1CC(c2cccc(Br)n2)OC1=O` (stereo not drawn) gave an inhibition in the series on A549 [1] of 50%.

Broadly, the EC50 is the concentration that produces a half-maximal response. As to `C=C1CC2(OC1=O)C(=O)Nc1ccc(I)cc12` (stereo not drawn), the EC50 with A2780 came out at 2.2 µM.

As for `C=C1CC(c2cccc3ccccc23)OC1=O` (stereo not drawn), in the series with A549 [1], the inhibition was 50%.

For the compound `C=C1CC(c2cccc(OC)c2)OC1=O` (stereo not drawn), the inhibition in the series on A549 [1] is 25%.

A word on the half-life: it is the time needed for the level to fall by half in the phase considered. One may read the IC50 as the concentration that inhibits the measured activity by half. For the compound `C=C1C(=O)O[C@@H]2C3O[C@]3(C)CC/C=C(\C)CC[C@@H]12` (stereo partly drawn), the EC50 with A2780 was 12.9 µM. The figures for the half-life on serum albumin [4] and on serum albumin [7] were 37 min and 66 min, respectively. Also, the results for the IC50 (in the series with HeLa [5]; in series [6]; with SW480) were 5.7 µM, 9.8 µM and 15.3 µM, respectively. In addition, in the series with A549 [3], the inhibition is more than 95%.

Take `NC(=O)Nc1sc(-c2ccc(F)cc2)cc1C(N)=O`: the “growth inhibition (GI)” value with MDA-MB-231 [8] was “Active”.

Turning to `C#CCCN1C(=O)C2(CC(=C)C(=O)O2)c2ccccc21` (stereo not drawn), the EC50 in the series on A2780 was 5.5 µM. Moreover, the inhibition with A549 [1] turned out to be 75%. Besides, the inhibition entry (in [9]; in the series filed under Homo sapiens) was “Active” throughout.

The compound `C=C1CC(c2c(OCc3ccccc3)ccc3ccccc23)OC1=O` (stereo not drawn) showed an inhibition in the series on A549 [1] of less than 25%.

Turning to `CC1CC2(OC1=O)C(=O)Nc1ccccc12` (stereo not drawn), the inhibition result (in series [2]; in the series on HeLa [11]; in series [13]) was “inactive” throughout. In addition, the “growth inhibition (GI)” value in the series with MDA-MB-231 [10] and in the series on MDA-MB-231 [8] was “inactive” throughout. In the series with A549 [3], this compound returned an inhibition of 5%. The result with HeLa [12] was inactive.

`C=C1CC(c2ccc(OCc3ccccc3)cc2)OC1=O` (stereo not drawn) registered an inhibition with A549 [1] of 25%.

For `C=C1CC2(OC1=O)C(=O)Nc1ccc(OC)cc12` (stereo not drawn), the EC50 in the series with A2780 was determined as 3.1 µM.

`C=C1CC(c2ccc(OC)c(OC)c2)OC1=O` (stereo not drawn) gave an inhibition with A549 [1] of 25%.

On to `C=C1CC(c2ccnc3ccccc23)OC1=O` (stereo not drawn), for which the inhibition entry in the series with A549 [1] is “inactive”.

For `C=C1CC(c2ccc(C3CC(=C)C(=O)O3)cc2)OC1=O` (stereo not drawn), the inhibition entry with A549 [1] is “Active”.

For the compound `C=C1CC(c2ccccn2)OC1=O` (stereo not drawn), the inhibition in the series on A549 [1] was less than 25%.

Regarding `C=C1CC2(OC1=O)C(=O)Nc1c([N+](=O)[O-])cc(Br)cc12` (stereo not drawn), in the series with A2780, the EC50 was 2 µM.

Compound `C=C1CC(c2cccc(OCc3ccccc3)c2)OC1=O` (stereo not drawn) yielded an inhibition in the series with A549 [1] of 25%.

`C=C1CC(c2ccccc2)OC1=O` (stereo not drawn): the inhibition with A549 [1] turned out to be 25%.

As for `C=C1CC(c2ccc(OC)cc2)OC1=O` (stereo not drawn), the inhibition in the series on A549 [1] is 25%.

With `C=CC(=O)N1CCC[C@@H](n2nc(-c3ccc(Oc4ccccc4)cc3)c3c(N)ncnc32)C1` [IBRUTINIB], the EC50 in the series on A2780 was found to be 20.1 µM. Besides, the IC50 with HeLa [5] was 16.8 µM; in series [6], 16.6 µM; in the series with SW480 it was 25.6 µM.

Turning to `O=C(Nc1ccc(Br)cc1)Nc1ccc2nc(-c3ccco3)c(-c3ccco3)nc2c1`, in the series on MDA-MB-231 [8], the “growth inhibition (GI)” value is “Active”.

Take `Cc1ccc(C)c2c1NC(=O)C21CC(C)C(=O)O1` (stereo not drawn): in the series on A2780, the EC50 was more than 100 µM. The IC50 (in the series with HeLa [5]; in series [6]; in the series on SW480) was more than 100 µM each time.

Regarding `C=C1CC2(OC1=O)C(=O)N(Cc1ccccc1)c1ccccc12` (stereo not drawn), the EC50 in the series with A2780 worked out at 2.7 µM.

Consider `C=C1CC2(OC1=O)C(=O)N(C)c1ccccc12` (stereo not drawn), for which the EC50 in the series with A2780 is 3.9 µM.

For `C=C1C(=O)OC2(C(=O)Nc3ccccc32)C1c1ccccc1` (stereo not drawn), in the series on A2780, the EC50 came to 3.8 µM.

In turn, `C=C1CC(c2cccc(C(F)(F)F)c2)OC1=O` (stereo not drawn) displayed an inhibition with A549 [1] of 25%.

The compound `C=C1CC(c2ccc(OC)c(OCc3ccccc3)c2)OC1=O` (stereo not drawn) came in with an inhibition in the series with A549 [1] of 25%.

As to `C=C1CC(c2ccc3ccccc3c2)OC1=O` (stereo not drawn), the inhibition in the series on A549 [1] came to 50%.

The compound `C=C1CC(c2ccc(F)cc2)OC1=O` (stereo not drawn) gave an inhibition with A549 [1] of 25%.

As for `CCC(=O)N1CCC[C@@H](n2nc(-c3ccc(Oc4ccccc4)cc3)c3c(N)ncnc32)C1`, the EC50 in the series on A2780 worked out at 15.2 µM. Also, the IC50 in the series on HeLa [5] was 15.1 µM; in series [6] it was 8.2 µM; in the series on SW480 it was 13.4 µM.

As for `C/C1=C\CC[C@@]2(C)O[C@H]2[C@H]2OC(=O)C(C)[C@@H]2CC1` (stereo partly drawn), in the series with A2780, the EC50 was more than 100 µM. The IC50 in the series on HeLa [5] is 66.1 µM; in series [6], 84.3 µM; in the series on SW480, more than 100 µM. In addition, the inhibition with A549 [3] was found to be 20%.

Regarding `N#Cc1c(C2CCNCC2)cc(-c2c(O)cccc2OCC2CC2)nc1N`, the “growth inhibition (GI)” value with MDA-MB-231 [8] was “Active”.
